Published values of several laboratories.
FLT3: Receptor-type tyrosine-protein kinase FLT3 (FLT3, Homo sapiens, UniProt P36888)
FLT3 D835Y: Receptor-type tyrosine-protein kinase FLT3 (FLT3, Homo sapiens, UniProt P36888, D835Y)

Structure (SMILES) | target | read-out | mode | technique | tested at | inhibition [%]
COc1cccc(Nc2cccc(-c3cnc4cc(-c5cnn(C)c5)ccn34)n2)c1 | FLT3 | cell-free assay | – | competition with immobilised ligand | 8.4 nM | > 65
Cn1cncc1C1=CN(c2ncnc3[nH]cnc23)CCS1 | FLT3 | enzyme activity | inhibitor | radiometric | 50 nM | 22.2
CNc1cccc2cc(C(=O)Nc3ccc(C(=O)O)cc3)c(=O)[nH]c12 | FLT3 D835Y | enzyme activity | inhibitor | – | 10 µM | 0.73
CNC(=O)c1ccccc1Nc1cc(Nc2ccc(N3CCOCC3)cc2OC)ncc1C(F)(F)F | FLT3 | enzyme activity | inhibitor | – | 0.1 µM | > 50
CN1CC(Oc2cnc(C#N)cc2-c2ccn3nc(NC(=O)C4CC4)cc3c2)C1 | FLT3 | enzyme activity | inhibitor | – | 1 µM | 0
Cn1cnc(Br)c1C1=CN(c2ncnc3[nH]cnc23)CCS1 | FLT3 | enzyme activity | inhibitor | radiometric | 50 nM | 16.8
CN(C)C1CCN(CC#Cc2nn(C3CCCC3)c3nc(NCc4ccccc4)ncc23)C1 (centres unmarked) | FLT3 | enzyme activity | inhibitor | FRET | 1 µM | 24
COc1cc2ncnc(Nc3ccc(Oc4ccccc4)cc3C)c2cc1OC | FLT3 | enzyme activity | inhibitor | – | 1 µM | 79
CCOc1cc(-c2nncn2C)ccc1Nc1ncc2cc(C)nc(NCC(C)(C)C)c2n1 | FLT3 | enzyme activity | inhibitor | FRET | 1 µM | 54
COc1cc2ncnc(Nc3ccc(Oc4ccccc4)c(C)c3C)c2cc1OC | FLT3 D835Y | enzyme activity | inhibitor | – | 1 µM | 2
O=C(CSc1nc2nccnc2c(=O)n1CCc1ccccc1)Nc1nccs1 | FLT3 | enzyme activity | inhibitor | – | 10 µM | 13
